From ChEMBL document CHEMBL4402517, “Rational modification of Mannich base-type derivatives as novel antichagasic compounds: Synthesis, in vitro and in vivo evaluation” (Bioorg Med Chem, 2019)
Active and inactive are the calls of the source. The calls are words filed in the database; no cut-off is given here.

How the values were obtained:
Trypanosoma cruzi [1] = assay: Antitrypanosomal activity against Trypanosoma cruzi MHOM/Pe/2011/Arequipa;DTU 5 bloodstream trypomastigote infected in BALB/c mouse assessed as parasitemia reactivation in chronic phase at 20 mg/kg/day, po administered for 5 consecutive days starting from day 70 post infection followed by cyclophosphamide induced immunosuppression on day 80 post infection by Neubauer chamber relative to control; assay type: functional
In short: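 Female BALB/c mice (three per group) were infected i.p. with 5 × 10^5 Arequipa bloodstream trypomastigotes and treated orally at 20 mg/kg/day for 5 days (vehicle 5% DMSO/0.5% HPMC). Once parasitemia was undetectable (day 80 pi), cyclophosphamide 200 mg/kg was given i.p. Bloodstream parasites were then counted to give % reactivation versus untreated controls.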

Trypanosoma cruzi [2] = assay: Antitrypanosomal activity against Trypanosoma cruzi MHOM/Pe/2011/Arequipa;DTU 5 bloodstream trypomastigotes infected in BALB/c mouse assessed as reduction in serum Ig-G level in chronic phase at 20 mg/kg/day, po administered for 5 consecutive days starting from day 70 post infection measured at day 76 post infection by ELISA; assay type: functional, organism-based
In short: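 Sera came from infected BALB/c mice (three per group) dosed orally at 20 mg/kg/day for 5 days. Sampling points: 2 days after treatment, the day before immunosuppression (acute only) and necropsy day. Anti-T. cruzi IgG was measured by indirect ELISA using parasite Fe-SOD as antigen, read as OD at 492 nm.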

Vero = assay: Cytotoxicity against African green monkey Vero cells measured after 72 hrs by MTT assay; assay type: cell-based; conditions: Chlorocebus sabaeus
In short: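 Log-phase Vero cells (0.8 × 10^4/well) in RPMI-1640 + 10% heat-inactivated FBS at 37 °C, 5% CO2 were exposed 72 h to serial dilutions (10.0–200.0 µM; stocks in DMSO). MTT was then added for 4 h and absorbance read. Quadruplicates, three experiments; IC50 by nonlinear regression.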

Trypanosoma cruzi [3] = assay: Antitrypanosomal activity against Trypanosoma cruzi IRHOD/CO/2008/SN3;DTU 1 epimastigotes measured after 72 hrs by Neubauer hemocytometer; assay type: functional, organism-based; conditions: IRHOD/CO/2008/SN3;DTU 1, 72 h
[4] = Selectivity index, ratio of IC50 for African green monkey Vero cells to IC50 for Trypanosoma cruzi TINF/CH/1956/Tulahuen;DTU 6; assay type: toxicity; conditions: read-out: Selectivity Index
In short: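 SI = Vero IC50 / epimastigote IC50. Vero cells were grown in RPMI-1640 with 10% FBS, seeded at 0.8 × 10^4 cells/well, exposed to 10.0–200.0 µM for 72 h, then given MTT for 4 h. Epimastigotes were grown in MTL with 10% FBS at 28 °C, 5 × 10^5/mL, exposed to 6.3–50 µM for 48 h, then resazurin for 24 h (570/600 nm). IC50s came from nonlinear regression.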

Trypanosoma cruzi [5] = assay: Antitrypanosomal activity against Trypanosoma cruzi IRHOD/CO/2008/SN3;DTU 1 amastigote forms measured after 72 hrs by Giemsa staining based assay; assay type: functional, organism-based; conditions: IRHOD/CO/2008/SN3;DTU 1, 72 h
In short: (§1)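 Vero cells (1 × 10^4/well, on coverslips) left to adhere 24 h at 37 °C, 5% CO2, then infected with trypomastigotes at MOI 10:1 for 24 h. Free parasites were removed by three PBS washes. Compounds at 3.1, 6.25, 12.5, 25 and 50 µM were incubated 72 h, and amastigotes were counted after Giemsa staining. Triplicates, two separate experiments; IC50 by nonlinear regression.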

Trypanosoma cruzi [6] = assay: Antitrypanosomal activity against bloodstream trypomastigote stage of Trypanosoma cruzi IRHOD/CO/2008/SN3;DTU 1 isolated from parasite infected BALB/c Albino mouse cardiac cells after 24 hrs by Neubauer chamber based cell counting method; assay type: functional, organism-based; conditions: IRHOD/CO/2008/SN3;DTU 1, 24 h
In short: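 Bloodstream trypomastigotes were taken by cardiac puncture from infected BALB/c mice and diluted in RPMI + 10% heat-inactivated FBS. At 2 × 10^6/mL they were exposed to 3.1–50.0 µM (lower where needed) for 24 h at 37 °C, 5% CO2, and counted in a Neubauer chamber. Triplicates, at least three experiments; IC50 by nonlinear regression.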

Trypanosoma cruzi [7] = assay: Antitrypanosomal activity against Trypanosoma cruzi TINF/CH/1956/Tulahuen;DTU 6 amastigote forms measured after 72 hrs by Giemsa staining based assay; assay type: functional, organism-based; conditions: TINF/CH/1956/Tulahuen;DTU 6, 72 h; in short: as §1
[8] = Selectivity index, ratio of IC50 for African green monkey Vero cells to IC50 for Trypanosoma cruzi MHOM/Pe/2011/Arequipa; DTU 5 trypomastigote forms; assay type: toxicity; conditions: read-out: Selectivity Index
In short: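 Bloodstream trypomastigotes were taken from BALB/c mice by cardiac puncture and diluted in RPMI with 10% FBS at 2 × 10^6/mL. They were incubated with 3.1–50.0 µM for 24 h at 37 °C in 5% CO2 and counted in a Neubauer chamber. Triplicate, at least three experiments; nonlinear regression.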

Trypanosoma cruzi [9] = assay: Antitrypanosomal activity against Trypanosoma cruzi MHOM/Pe/2011/Arequipa;DTU 5 bloodstream trypomastigote infected in BALB/c mouse assessed as parasite-free muscle in acute phase at 20 mg/kg/day, po administered for 5 consecutive days starting from day 8 post infection followed by cyclophosphamide induced immunosuppression on day 80 post infection measured after day 100 post infection by PCR method relative to control; assay type: functional
In short: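 Female BALB/c mice (10–12 weeks, three per group) were infected i.p. with 5 × 10^5 Arequipa bloodstream trypomastigotes. Dosing was oral, 20 mg/kg/day for 5 days, as a suspension in 5% DMSO/0.5% HPMC. Cyclophosphamide 200 mg/kg i.p. was given at day 80 pi. At necropsy (day 100) tissues were tested by PCR on the splice leader region (primers TC/TC1, 300 bp). Scored as x/3 mice positive.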

[10] = Toxicity in BALB/c mouse infected with Trypanosoma cruzi MHOM/Pe/2011/Arequipa;DTU 5 bloodstream trypomastigote assessed as increase in serum alanine aminotransferase level in acute phase at 20 mg/kg/day, po administered for 5 consecutive days starting from day 8 post infection and measured at day 14 post infection by biochemical analysis relative to control; assay type: organism-based; conditions: in vivo
In short: (§2)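 Female BALB/c mice (10–12 weeks, 14–20 g; groups of three) were infected i.p. with 5 × 10^5 Arequipa bloodstream trypomastigotes. Dosing was oral at 20 mg/kg/day for 5 days, from day 8 pi (acute) or day 70 pi (chronic), as a 2 mg/ml suspension in 5% DMSO/0.5% HPMC; controls received vehicle. Cyclophosphamide 200 mg/kg i.p. was given at day 80 pi. Serum was collected 2 days post-treatment and at necropsy by cardiac puncture and compared with infected untreated controls.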

[11] = Toxicity in BALB/c mouse infected with Trypanosoma cruzi MHOM/Pe/2011/Arequipa;DTU 5 bloodstream trypomastigote assessed as decrease in serum lactate dehydrogenase level in chronic phase at 20 mg/kg/day, po administered for 5 consecutive days starting from day 70 post infection and measured at day 76 post infection relative to control; assay type: organism-based; design: scale not given: the % may be the effect or the level left; conditions: in vivo; in short: as §2
Trypanosoma cruzi [12] = assay: Antitrypanosomal activity against Trypanosoma cruzi MHOM/Pe/2011/Arequipa;DTU 5 epimastigote assessed as inhibition of DNA and RNA levels at IC50 measured after 72 hrs by acridine orange staining based flow cytometry relative to control; assay type: functional; design: scale not given: the % may be the effect or the level left
In short: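 They were stained with rhodamine 123 or acridine orange and analysed by flow cytometry. Index of variation = (TM−CM)/CM, from median fluorescence of treated (TM) and untreated (CM) parasites.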

Trypanosoma cruzi [13] = assay: Antitrypanosomal activity against Trypanosoma cruzi MHOM/Pe/2011/Arequipa;DTU 5 epimastigote assessed as effect on L-alanine excretion at IC50 after 72 hrs by H NMR method relative to control; assay type: functional, organism-based
In short: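 Cells were spun at 800 × g for 10 min and culture supernatants analysed by 1H NMR. Catabolite peaks were expressed as % variation versus untreated parasites.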

Trypanosoma cruzi [14] = assay: Trypanocidal activity against Trypanosoma cruzi TINF/CH/1956/Tulahuen;DTU 6 trypomastigote forms infected in BALB/c albino mouse measured after 24 hrs by Neubauer chamber method; conditions: TINF/CH/1956/Tulahuen;DTU 6, 24 h

SMILES	Activity (Trypanosoma cruzi [1])	Activity (Trypanosoma cruzi [2])	IC50 (Vero)	IC50 (Trypanosoma cruzi [3])	selectivity ratio [4]	IC50 (Trypanosoma cruzi [5])	IC50 (Trypanosoma cruzi [6])	IC50 (Trypanosoma cruzi [7])	selectivity ratio [8]	Activity (Trypanosoma cruzi [9])	Activity [10]	Activity [11]	Activity (Trypanosoma cruzi [12])	Activity (Trypanosoma cruzi [13])	IC50 (Trypanosoma cruzi [14])
O=C(CCN1CCN(c2ccc(C(F)(F)F)cc2)CC1)c1ccc(O)cc1	30%	Active	107 µM	12.6 µM	7.2	6.6 µM	2.1 µM	3.9 µM	123	13%	> 40%	<= 20%	-4.2%	Active	2.3 µM
O=C(Cn1ccnc1[N+](=O)[O-])NCc1ccccc1 [BENZNIDAZOLE]	40%	Active	> 200 µM	15.3 µM	> 7.9	4.4 µM	33.3 µM	3.9 µM	> 32.5	25%	> 40%	<= 10%	-4.7%	Active	6.7 µM
O=C(CCN1CCN(c2ccc(Cl)cc2)CC1)c1ccc(O)cc1	20%	Active	104 µM	12.1 µM	9.8	4.5 µM	2 µM	3 µM	141	50%	> 40%	<= 10%	-5.1%	Active	2.1 µM
